For one data set, the target named is Cholinesterase (Homo sapiens, UniProt P06276). The data set can be described thus: Inhibition of human BChE after 30 mins by microplate reader method.
Data set [1] can be described thus: Half life of the compound in phosphate buffer at pH 7.3. The data set is classed as physicochemical.
The nature of data set [2]: Chemical stability of the compound in phosphate buffer at pH 7.3. The data set is classed as physicochemical.
A short description of data set [3]: Cellular uptake in human OVCAR3 cytoplasm at 55.5 kBq/mL incubated for 1 hr followed by compound wash out measured after 24 hrs by gamma counting. Format: ADME, cell-based. To be noted: ovcar-3, 1 h. In a few lines: (§1)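 OVCAR-3 cells incubated 1 h with 55.5 (0.04) kBq/mL 125I-labelled agent (diastereomer mixtures or resolved slow isomers); fractionated either immediately or after 24 h further growth in fresh nonradioactive medium; 125I in cytoplasm and nucleus counted as cpm/10^3 cells with std dev.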

The nature of data set [4]: Cellular uptake in human OVCAR3 cell cytoplasm assessed as per 10^3 cells after 24 hrs by gamma counting. The data set is classed as ADME, cell-based. Particulars: ovcar-3, 24 h; call rule not given here. In a few lines:
as §1

A short description of data set [5]: Cellular uptake in human OVCAR3 cell nucleus assessed as per 10^3 cells after 24 hrs by gamma counting. Format: ADME, cell-based. Particulars: ovcar-3, 24 h. In a few lines:
as §1

Data set [6] in a line: Cellular uptake in human OVCAR3 cell nucleus assessed as per 10^3 cells after 1 hr by gamma counting. Particulars: ovcar-3, 1 h. Format: ADME, cell-based. In a few lines: as §1
Data set [7] in a line: Cellular uptake in human OVCAR3 cell cytoplasm assessed as per 10^3 cells after 1 hr by gamma counting. Format: ADME, cell-based. Particulars: ovcar-3, 1 h. Put shortly: as §1

Cholinesterase, sequence (P06276 whole entry): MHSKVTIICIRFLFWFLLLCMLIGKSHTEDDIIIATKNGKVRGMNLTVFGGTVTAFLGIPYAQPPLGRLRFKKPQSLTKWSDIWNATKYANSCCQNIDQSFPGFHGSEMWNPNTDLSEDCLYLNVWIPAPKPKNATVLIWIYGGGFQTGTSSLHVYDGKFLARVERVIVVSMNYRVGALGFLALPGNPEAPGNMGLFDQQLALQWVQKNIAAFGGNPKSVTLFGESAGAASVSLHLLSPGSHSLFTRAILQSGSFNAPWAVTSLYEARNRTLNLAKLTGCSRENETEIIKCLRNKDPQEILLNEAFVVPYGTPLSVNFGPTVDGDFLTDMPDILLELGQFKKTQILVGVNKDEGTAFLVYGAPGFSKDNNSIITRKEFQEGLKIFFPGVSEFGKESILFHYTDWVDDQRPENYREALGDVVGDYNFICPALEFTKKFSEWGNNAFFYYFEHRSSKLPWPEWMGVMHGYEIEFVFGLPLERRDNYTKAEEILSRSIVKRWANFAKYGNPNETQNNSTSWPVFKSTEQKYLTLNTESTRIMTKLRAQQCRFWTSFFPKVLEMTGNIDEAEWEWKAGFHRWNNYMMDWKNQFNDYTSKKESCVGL

As for `Cc1cccc2c1OP(=O)(OC[C@H]1O[C@@H](n3cc(I)c(=O)[nH]c3=O)C[C@@H]1O)OC2` (stereo in doubt; form 2), on Cholinesterase, 0.0612 µM corresponded to half-maximal inhibition (IC50).
For the compound `CC(C)(C)c1cc(C(C)(C)C)c2c(c1F)COP(=O)(OC[C@H]1O[C@@H](n3cc(I)c(=O)[nH]c3=O)C[C@@H]1O)O2` (stereo in doubt; form 1), in data set [1], the t1/2 came out at 47.9 h. This compound returned a K in data set [2] of 2.41 ×10⁻⁴ /min.
For `CC(C)(C)c1cc(C(C)(C)C)c2c(c1F)COP(=O)(O[C@H]1C[C@H](n3cc(I)c(=O)[nH]c3=O)O[C@@H]1CO)O2` (stereo in doubt; form 1), in that order: 15.1 h and 7.66 ×10⁻⁴ /min.
With `O=c1[nH]c(=O)n([C@H]2C[C@H](O)[C@@H](COP3(=O)OCc4ccccc4O3)O2)cc1[125I]` (stereo in doubt; 6b), the Drug uptake entry in data set [3] is given as “Active”; in data set [4] (24 h), 7.3 cpm; in data set [5] (24 h), 39.4 cpm; in data set [6] (1 h), 5.7 cpm; in data set [7] (1 h), 20.2 cpm.
On to `Cc1cn([C@H]2C[C@H](F)[C@@H](COP3(=O)OCc4c(F)c(C(C)(C)C)cc(C(C)(C)C)c4O3)O2)c(=O)[nH]c1=O` (stereo in doubt; form 1), for which, on Cholinesterase, 0.203 µM corresponded to half-maximal inhibition (IC50).
Regarding `Cc1cccc2c1OP(=O)(OC[C@H]1O[C@@H](n3cc([125I])c(=O)[nH]c3=O)C[C@@H]1O)OC2` (stereo in doubt; form 2), the Drug uptake in data set [4] (24 h) is given as 1.8 cpm; in data set [5] (24 h), 29.3 cpm; in data set [6] (1 h), 5.4 cpm; in data set [7] (1 h), 13 cpm. The compound further returned a t1/2 in data set [1] of 25 h. Further, the K in data set [2] is 4.63 ×10⁻⁴ /min.
Compound `Cc1cn([C@H]2C[C@H](O)[C@@H](COP3(=O)OCc4c(F)c(C(C)(C)C)cc(C(C)(C)C)c4O3)O2)c(=O)[nH]c1=O` (stereo in doubt; form 2) returned a 50% inhibitory concentration (IC50) against Cholinesterase of 0.376 µM.
For the compound `Cc1cccc2c1OP(=O)(O[C@H]1C[C@H](n3cc(I)c(=O)[nH]c3=O)O[C@@H]1CO)OC2` (stereo in doubt; form 1), the t1/2 in data set [1] was 12.2 h. Moreover, the K in data set [2] was determined as 9.46 ×10⁻⁴ /min.
`Cc1cn([C@H]2C[C@H](F)[C@@H](COP3(=O)OCc4c(F)c(C(C)(C)C)cc(C(C)(C)C)c4O3)O2)c(=O)[nH]c1=O` (stereo in doubt; form 2): the IC50 against Cholinesterase is 0.0426 µM.
In data set [1], `O=c1[nH]c(=O)n([C@H]2C[C@H](OP3(=O)OCc4ccccc4O3)[C@@H](CO)O2)cc1I` (stereo in doubt; form 2) yielded a t1/2 of 7.1 h. Moreover, the K in data set [2] turned out to be 1.64 ×10⁻³ /min.
For the compound `CC(C)(C)c1cc(C(C)(C)C)c2c(c1F)COP(=O)(OC[C@H]1O[C@@H](n3cc([125I])c(=O)[nH]c3=O)C[C@@H]1O)O2` (stereo in doubt; 8b), the Drug uptake in data set [3] was over 230%; in data set [4] (24 h), 3.2 cpm; in data set [5] (24 h) it was 92.2 cpm; in data set [6] (1 h) it was 7.9 cpm; in data set [7] (1 h), 88.3 cpm.
In data set [1], `CC(C)(C)c1cc(C(C)(C)C)c2c(c1F)COP(=O)(OC[C@H]1O[C@@H](n3cc(I)c(=O)[nH]c3=O)C[C@@H]1F)O2` (stereo in doubt; form 2) came in with a t1/2 of 52 h. Further, the K in data set [2] is reported as 2.22 ×10⁻⁴ /min. This compound also showed an IC50 against Cholinesterase of 0.0198 µM.
As to `CC(C)(C)c1cc(C(C)(C)C)c2c(c1F)COP(=O)(OC[C@H]1O[C@@H](n3cc(I)c(=O)[nH]c3=O)C[C@@H]1O)O2` (stereo in doubt; form 3), at Cholinesterase, the half-inhibitory concentration (IC50) is 1.14 µM.
The same measure, in the same setting: then `Cc1cccc2c1OP(=O)(OC[C@H]1O[C@@H](n3cc(I)c(=O)[nH]c3=O)C[C@@H]1O)OC2` (stereo in doubt; form 1), with over 7000 µM.
Turning to `Cc1cccc2c1OP(=O)(O[C@H]1C[C@H](n3cc([125I])c(=O)[nH]c3=O)O[C@@H]1CO)OC2` (stereo partly drawn), the Drug uptake came out at 1.4 cpm in data set [4], 15.7 cpm in data set [5], 2 cpm in data set [6] and 6.2 cpm in data set [7].
In data set [1], `CC(C)(C)c1cc(C(C)(C)C)c2c(c1F)COP(=O)(OC[C@H]1O[C@@H](n3cc([125I])c(=O)[nH]c3=O)C[C@@H]1F)O2` (stereo in doubt; form 2) yielded a t1/2 of 51.5 h. This compound returned a K in data set [2] of 2.24 ×10⁻⁴ /min.
Consider `Cc1cccc2c1OP(=O)(OC[C@H]1O[C@@H](n3cc([125I])c(=O)[nH]c3=O)C[C@@H]1OP1(=O)OCc3cccc(C)c3O1)OC2` (stereo partly drawn), for which the Drug uptake in data set [4] is on record as 13.4 cpm; in data set [5], 24.5 cpm; in data set [6], 6 cpm; in data set [7], 97.1 cpm.
Compound `O=c1[nH]c(=O)n([C@H]2C[C@H](OP3(=O)OCc4ccccc4O3)[C@@H](CO)O2)cc1I` (stereo in doubt; form 1) returned a t1/2 in data set [1] of 5.3 h. The K in data set [2] was 2.05 ×10⁻³ /min.
As for `CC(C)(C)c1cc(C(C)(C)C)c2c(c1F)COP(=O)(O[C@H]1C[C@H](n3cc([125I])c(=O)[nH]c3=O)O[C@@H]1CO)O2` (stereo partly drawn), the Drug uptake amounted to 2.7 cpm in data set [4], 66.7 cpm in data set [5], 4.3 cpm in data set [6] and 62.5 cpm in data set [7].
In data set [1], `CC(C)(C)c1cc(C(C)(C)C)c2c(c1F)COP(=O)(OC[C@H]1O[C@@H](n3cc(I)c(=O)[nH]c3=O)C[C@@H]1O)O2` (stereo in doubt; form 2) returned a t1/2 of 61.5 h. For the same compound, in data set [2], the K stood at 1.88 ×10⁻⁴ /min. The same compound returned an IC50 on Cholinesterase of 0.0501 µM.
Compound `Cc1cn([C@H]2C[C@H](O)[C@@H](COP3(=O)OCc4c(F)c(C(C)(C)C)cc(C(C)(C)C)c4O3)O2)c(=O)[nH]c1=O` (stereo in doubt; form 1) displayed an IC50 at Cholinesterase of 23.6 µM.
Same read-out and setting: then `O=c1[nH]c(=O)n([C@H]2C[C@H](O)[C@@H](COP3(=O)OCc4ccccc4O3)O2)cc1I` (stereo in doubt; form 1), with 1.28 µM.
For `Cc1cccc2c1OP(=O)(O[C@H]1C[C@H](n3cc(I)c(=O)[nH]c3=O)O[C@@H]1CO)OC2` (stereo in doubt; form 2), the t1/2 in data set [1] came to 14.2 h. The same compound showed a K in data set [2] of 8.13 ×10⁻⁴ /min.
As to `O=c1[nH]c(=O)n([C@H]2C[C@H](OP3(=O)OCc4ccccc4O3)[C@@H](CO)O2)cc1[125I]` (stereo partly drawn), the Drug uptake in data set [4] was 2.7 cpm; in data set [5], 30.2 cpm; in data set [6], 2.1 cpm; in data set [7], 7.2 cpm.
At Cholinesterase, `O=c1[nH]c(=O)n([C@H]2C[C@H](O)[C@@H](COP3(=O)OCc4ccccc4O3)O2)cc1I` (stereo in doubt; form 2) came in with a half-maximal inhibitory concentration (IC50) of 0.0092 µM.
For `CC(C)(C)c1cc(C(C)(C)C)c2c(c1F)COP(=O)(OC[C@H]1O[C@@H](n3cc(I)c(=O)[nH]c3=O)C[C@@H]1F)O2` (stereo in doubt; form 1), the t1/2 in data set [1] worked out at 39.6 h. For the same compound, in data set [2], the K is 2.92 ×10⁻⁴ /min. This compound also came in with an IC50 on Cholinesterase of 0.549 µM.
For the compound `O=c1[nH]c(=O)n([C@H]2C[C@H](OP3(=O)OCc4ccccc4O3)[C@@H](COP3(=O)OCc4ccccc4O3)O2)cc1[125I]` (stereo partly drawn), the Drug uptake in data set [4] came to 37.3 cpm; in data set [5] it was 18.1 cpm; in data set [6] it was 6.4 cpm; in data set [7] it was 97.6 cpm.

As usually defined, the IC50 is the concentration that gives 50% inhibition. Low readings indicate greater potency in that assay, high ones weaker potency in that assay.

The record behind these values is ChEMBL document CHEMBL2146438, “Radiolabeled cyclosaligenyl monophosphates of 5-iodo-2'-deoxyuridine, 5-iodo-3'-fluoro-2',3'-dideoxyuridine, and 3'-fluorothymidine for molecular radiotherapy of cancer: synthesis and biological evaluation” (J Med Chem, 2012).
